A selection: hits, their analogues and other compounds. The true share with any hit is near 3.1%.
S100A4 MyoIIA: inhibitors of S100A4-myosin IIA peptide binding, primary screen, biochemical, fluorescence polarization, TAMRA-MyoIIA peptide | Protein S100-A4 (Homo sapiens), P26447 | AID 652163, 2013 | inhibition, % at 10.7 µM | actives 0.14% (n = 360,000);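 active means mean inhibition of at least 70% across replicates, with every replicate also reaching that level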
Target sequence (P26447 whole entry, looked up): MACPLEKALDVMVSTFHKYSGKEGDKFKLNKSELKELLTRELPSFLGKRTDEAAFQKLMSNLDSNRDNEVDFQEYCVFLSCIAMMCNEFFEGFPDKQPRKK
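incubation = readout 5 min after mixing, signal stable up to 60 min | system = S100A4 monomer protein | buffer or medium = HEPES pH 7.2 with CaCl2, KCl, NaCl, DTT, Triton | benchmarks = neutral control DMSO, positive control TFP | also added = fluorescent myosin IIA peptide, 5 nM | compound dosing = one concentration per compound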
Ecoli rRNA inh: reduced GFP signal of wild-type E. coli, primary screen, bacterial rRNA inhibitor project, GFP/RFP fluorescence, OD600, single point | E. coli WT GFP vs humanized-ribosome RFP mutants, 24 h; active compounds read low; DMSO median 0, no signal -100 | GFP signal change (wild-type ribosome), % (concentration not given with the values) | actives 1.6% (n = 350,000);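 active means significant combined selectivity score with lowered wild-type GFP, culture density cut under 30%, mutant RFP and density less affected; inactive means any of these conditions unmet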
ERAP1 inh: human ERAP1 aminopeptidase inhibitors, primary screen, biochemical, single point, plate reader; AID 652197, 2013; recombinant ERAP1, Leu-AMC fluorescence, 60 min; Endoplasmic reticulum aminopeptidase 1 (Homo sapiens), Q9NZ08; actives 0.15% (n = 340,000); inhibition, % at 10.7 µM;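 active means mean replicate inhibition of at least 30%, or all replicates individually reaching that 30% level; inactive means mean below 30% and not every replicate reaching it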;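 further: 0% = neutral control wells and 100% = L-leucinethiol positive control wells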
F508del corr: F508del CFTR correction, initial screen, CFBE line, single point | CFBE cells, YFP halide quenching; stimulated with forskolin plus potentiator P3; % fluorescence drop versus neutral controls | activity (quench increase), % at 7.58 µM | actives 0.36% (n = 350,000);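 active means mean added fluorescence quench of at least 8% versus neutral control, with both replicates also reaching 8%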;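 further: cells transiently co-express mutant CFTR-F508del with the halide-sensitive YFP; corrector assay measuring rescue of mutant channel to the surface after 24 h compound exposure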
SIRT5 block: SIRT5 desuccinylase inhibitors, primary screen, biochemical, fluorescence imaging, single point, set 5. actives 1.1% (n = 330,000). inhibition, % at 15 µM. Purified SirT5, succinyl-peptide AMC, trypsin-coupled fluorescence; in the data active means inhibition above about 15%
Target sequence (Q9NXA8 whole entry, looked up): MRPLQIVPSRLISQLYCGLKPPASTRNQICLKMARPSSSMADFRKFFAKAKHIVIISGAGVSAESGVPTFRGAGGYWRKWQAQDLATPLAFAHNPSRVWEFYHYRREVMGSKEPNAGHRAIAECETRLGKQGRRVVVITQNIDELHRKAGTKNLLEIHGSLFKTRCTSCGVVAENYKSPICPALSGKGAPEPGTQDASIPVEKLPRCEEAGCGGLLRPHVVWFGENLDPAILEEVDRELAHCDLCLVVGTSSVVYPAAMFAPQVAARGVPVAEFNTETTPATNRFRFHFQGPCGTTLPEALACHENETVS
* = called active by the depositor; / = no result given; ! = a repeat was not active.

SMILES | S100A4 MyoIIA | Ecoli rRNA inh | ERAP1 inh | F508del corr | SIRT5 block
CO[C@H]1CN(C)C(=O)c2ccc(NC(=O)c3ccccc3)cc2OC[C@H](C)N(CC2CC2)C[C@@H]1C | -1 | -3 | -1 | 1 | 4
Cc1ccc(NC(=O)NC2=NN(c3ccccc3)C(=O)/C2=C2/CCCN2C)cc1 | -44 | 10 | / | -1 | /
CC1(C)CC(NC(=O)C2CCC(=O)N(C3CC3)C2)CC(C)(C)C1 (stereo not given) | 2 | 4 | 1 | -4 | 36*
O=C(C[C@H]1CC[C@@H]2[C@H](COC[C@H](O)CN2Cc2ccccc2F)O1)NCc1ccccc1F | -7 | -2 | 0 | -1 | 0
C[C@@H]1CN([C@@H](C)CO)C(=O)c2cc(-c3ccc(C#N)cc3)cnc2O[C@@H]1CN(C)CC1CCOCC1 | 4 | 2 | 9 | -1 | 38*
O=C(CSc1cc(Cl)ccc1Cl)NCCCn1ccnc1 | 0 | 0 | -1 | -1 | -5
C[C@H](CO)N1C[C@H](C)[C@@H](CN(C)C(=O)Cc2ccncc2)Oc2cc(C#CC3CCCC3)ccc2S1(=O)=O | -27 | -4 | -1 | 2 | 2
O=C1c2ccccc2C(c2nnnn2Cc2ccccc2)N1Cc1cccs1 (stereo not given) | -14 | -26* | / | -2 | 1
CCn1c(C)csc1=NC(=O)c1ccccc1O | -4 | -23* | 0 | -1 | 5
CCCNC(=O)Nc1ccc2c(c1)OC[C@@H](C)N(C(=O)C1CC1)C[C@H](C)[C@@H](OC)CN(C)C2=O | 98* | -2 | 1 | 1 | -1
O=C(O)c1cc(Nc2cc(Cl)c3nonc3c2[N+](=O)[O-])ccc1O | 3 | -11 | 36* | 1 | 4
C[C@@H]1CN([C@@H](C)CO)C(=O)c2cc(NS(=O)(=O)c3ccc(Cl)cc3)ccc2O[C@H]1CN(C)C | 39 | 0 | 0 | 2 | 4
O=C(CC1CC1)N1CC2(C1)[C@@H](c1ccccc1)[C@@H](CO)N2Cc1cccc(F)c1 | 0 | -4 | -1 | 2 | 19*
COc1ccc(CNCC(=O)Nc2ccccc2-n2cccc2)cc1 | 19 | -18 | 0 | 10* | -1
Oc1c(N=NC(=S)Nc2ccccc2F)c2ccccc2n1Cc1ccccc1 | 0 | 10 | 0 | 0 | 12
COC(=O)c1ccc2nc(-c3ccc4c(c3)OCO4)cn2c1 | 2 | 23 | -2 | -3 | -5
CCc1ccc(-c2nc(C(N)=O)c3[nH]c(=O)n(-c4ccccc4OC)c3n2)cc1 | -2 | 3 | 0 | 8.9* | 0
COc1cccc(C#Cc2ccc([C@H]3[C@@H](CO)N4C(=O)CN(C(=O)c5ccccc5)C[C@H]34)cc2)c1 | 9 | 3 | 0 | 2 | 8
CCCNC(=O)N1[C@H](CO)[C@H](c2ccccc2)C12CN(C(=O)CC1CC1)C2 | -11 | 2 | 0 | 0 | 7
Cc1ccc(S(=O)(=O)N(C)C[C@@H]2OCCCC[C@H](C)Oc3ccc(NS(=O)(=O)c4cn(C)cn4)cc3C(=O)N([C@H](C)CO)C[C@H]2C)cc1 | 5 | -1 | 1 | 2 | -2
O=C(C[C@H]1CC[C@@H]2[C@H](COC[C@H](O)CN2Cc2nccs2)O1)NCc1ccc(-c2ccccc2)cc1 | -3 | -1 | 1 | 0 | 11
CN1CCN(c2ccc(NC(=O)c3sc4ccccc4c3Cl)cc2)CC1 | 2 | -25* | 1 | 2 | 3
COc1ccc(NC(=O)N(C)C[C@H]2Oc3ncc(C#CCN(C)C)cc3C(=O)N([C@@H](C)CO)C[C@@H]2C)cc1 | 11 | 5 | -2 | -1 | 22*
N#Cc1nc(-c2ccccc2F)oc1NCc1cccc2c1OCO2 | 0 | -29* | 10 | 3 | 1
C[C@@H]1CCCCO[C@H](CN(C)C(=O)C2CCCCC2)[C@H](C)CN([C@@H](C)CO)C(=O)c2cc(NC(=O)NC3CCCCC3)ccc2O1 | -2 | -1 | -5 | 1 | 5
SMILES | S100A4 MyoIIA | Ecoli rRNA inh | ERAP1 inh | F508del corr | SIRT5 block
O=C(c1cnccn1)N1CCc2c([nH]c3ccccc23)C1c1cccc(Cl)c1 (stereo not given) | -5 | -30 | -3 | -1 | -1
Cc1cccc(N2CCN(C(=O)c3c(-c4ccccc4Cl)noc3C)CC2)c1C | -2 | -4 | 1 | 14* | -1
C[C@H](CO)N1C[C@H](C)[C@@H](CN(C)S(=O)(=O)c2ccc(F)cc2)Oc2c(NS(=O)(=O)c3cccs3)cccc2C1=O | 6 | 1 | -3 | 0 | -1
CNC[C@H]1Oc2ncc(-c3ccccc3C)cc2C(=O)N([C@H](C)CO)C[C@H]1C | -10 | / | 0 | -2 | -3
COc1ccccc1N/N=C/c1ccc2c(c1)OCO2 | -5 | 12 | -3 | 2 | -2
CC(C)(C)OC(=O)NCc1ccc(CNC(=O)c2nc[nH]c2C(=O)NCc2ccc(CNC(=O)OC(C)(C)C)cc2)cc1 | -20 | 10 | -5 | 0 | 16*
COc1ccc(NC(=O)N(C)C[C@@H]2Oc3ccc(NS(=O)(=O)c4ccc(F)cc4)cc3C(=O)N([C@H](C)CO)C[C@H]2C)cc1 | -3 | -2 | 3 | 0 | 40*
O=C(C[C@H]1C=C[C@H](NC(=O)CN2CCOCC2)[C@H](CO)O1)NCCc1ccccc1 | 3 | 1 | 2 | 2 | 17*
CS(=O)(=O)N1CCc2cc(C(=O)Nc3ccc(Cl)cc3)ccc21 | -2 | 9 | -3 | 0 | -2
CCN1CCN(c2cc(C)c3cc(NC(=S)NCCN(C)C)ccc3n2)CC1 | -20 | 8 | 3 | 1 | 21*
C/C=C/c1ccc([C@@H]2[C@H](CO)N(CC3CC3)[C@H]2CNC(=O)c2ccccc2)cc1 | -3 | 2 | 2 | 10* | -2
CC(=O)N(C)C[C@@H]1Oc2cc(C#Cc3ccccc3F)ccc2S(=O)(=O)N([C@H](C)CO)C[C@@H]1C | 6 | 5 | -3 | 2 | 1
C[C@H]1CN([C@@H](C)CO)C(=O)CCCn2cc(nn2)CO[C@H]1CN(C)Cc1ccc2c(c1)OCO2 | / | 0 | / | -3 | /
O=C(Nc1ccc2c(c1)OCO2)c1ccc([N+](=O)[O-])cc1[N+](=O)[O-] | -4 | -19* | -6 | 0 | -7

High-throughput results (PubChem)
